CHRM4 agonist: human M4 muscarinic receptor agonists, primary screen, CHO-K1 cells, Fluo-8 calcium fluorescence. CHO-K1 hM4/Gqi5; vehicle 0%, full acetylcholine response 100%. 360,000 tested, 0.14% active. AID 624127, 2012. activation, % at 3 µM;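 active means activation above the run mean over all test wells plus 3 SD, cut at about 32% in these data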;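 further: peak over basal fluorescence ratio per well then scaled between controls; 0% = DMSO wells and 100% = acetylcholine at EC100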
Target sequence (P08173 whole entry, looked up): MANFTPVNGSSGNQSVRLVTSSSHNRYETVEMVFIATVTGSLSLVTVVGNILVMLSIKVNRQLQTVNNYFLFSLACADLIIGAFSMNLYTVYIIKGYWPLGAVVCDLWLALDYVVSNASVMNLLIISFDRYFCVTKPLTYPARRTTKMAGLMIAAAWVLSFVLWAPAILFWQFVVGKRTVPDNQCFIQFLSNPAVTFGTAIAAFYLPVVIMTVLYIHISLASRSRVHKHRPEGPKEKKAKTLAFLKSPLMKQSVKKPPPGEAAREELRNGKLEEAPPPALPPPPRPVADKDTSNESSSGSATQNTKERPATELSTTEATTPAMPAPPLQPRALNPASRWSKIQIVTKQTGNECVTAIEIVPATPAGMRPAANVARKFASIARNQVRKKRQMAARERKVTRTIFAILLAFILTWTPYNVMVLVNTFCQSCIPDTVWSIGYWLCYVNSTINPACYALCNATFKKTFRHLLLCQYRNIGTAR
CHRM5 agonist: human M5 muscarinic receptor agonists, primary screen, CHO-K1 cells, Fluo-8 calcium fluorescence; Muscarinic acetylcholine receptor M5 (Homo sapiens), P08912; CHO-K1 hM5 cells; 0% DMSO wells, 100% maximal acetylcholine response; activation, % at 3 µM; 360,000 tested, 0.19% active; AID 624037, 2012;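 active means activation above the run's mean over test compounds plus 3 SD, cut at about 23% in these data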;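 further: signal is peak over basal fluorescence ratio across the kinetic read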
M5 PAM: human M5 muscarinic receptor positive allosteric modulators, primary screen, CHO-K1 cells, Fluo-8 calcium fluorescence; 360,000 tested, 0.3% active; Muscarinic acetylcholine receptor M5 (Homo sapiens), P08912; AID 624038, 2012; CHO-K1 hM5, ACh EC20 PAM; 0% = ACh EC20, 100% = ACh EC100; activation, % at 3 µM;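 active means activation above the run cutoff, the mean activation of all test compounds plus 3 SD, cut at about 18% in these data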
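System: CHO-K1 cell line with stable human muscarinic M5 receptor expression | Also added: EC20 acetylcholine as agonist stimulus | Compound: One concentration, 3 µM final (nominal) | Timing: Fluo-8 loading 80 min at 37 °C plus 30 min room temperature | Measured by: Fluo-8 calcium dye fluorescence, kinetic read | Read-out basis: % activation, ACh-normalized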
M4 antag: human M4 muscarinic receptor antagonists, primary screen, CHO cells, Fluo-8 calcium fluorescence. Muscarinic acetylcholine receptor M4 (Homo sapiens), P08173. CHO-hM4 cells, ACh EC80. inhibition, % at 3 µM. 360,000 tested, 0.73% active. AID 624125, 2012;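 active means inhibition above its plate's cutoff, the mean inhibition of sample wells plus 3 SD, cut at about 27% in these data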;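 further: 0% = acetylcholine EC80 with DMSO and 100% = DMSO without agonist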
CHRM4 PAM: human M4 muscarinic receptor positive allosteric modulators, primary screen, CHO-K1 cells, Fluo-8 calcium fluorescence; activation, % at 3 µM; 360,000 tested, 0.4% active; CHO-K1 hM4/Gqi5, ACh EC20; 0% = ACh EC20, 100% = maximal ACh; Muscarinic acetylcholine receptor M4 (Homo sapiens), P08173;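 active means activation above its plate's cutoff, the mean activation of sample wells plus 3 SD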
M5 antag: human M5 muscarinic receptor antagonists, primary screen, CHO cells, Fluo-8 calcium fluorescence; CHO-hM5 cells, ACh EC80; Muscarinic acetylcholine receptor M5 (Homo sapiens), P08912; inhibition, % at 3 µM; AID 624040, 2012; 360,000 tested, 0.59% active;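 active means inhibition above a per-plate cutoff, the mean of that plate's test compounds plus 3 SD, cut at about 27% in these data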;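 further: 0% = acetylcholine EC80 with DMSO and 100% = DMSO without agonist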
* marks the source's active call; other numbers are inactive results. Compounds with a hit are over-represented: about 1.9% of the library has one in this group of screens.

SMILES	CHRM4 agonist	CHRM5 agonist	M5 PAM	M4 antag	CHRM4 PAM	M5 antag
CCN1CCN(Cc2cc(Br)cc(OC)c2O)CC1	2	-13	-19	39*	-26	2
CC(NCc1ccccc1C(F)(F)F)C(O)c1ccccc1 (stereo unspecified)	-1	0	5	3	8	5
C=C1C(=O)O[C@@H]2C[C@@H](C)[C@@H]3C=CC(=O)[C@@]3(C)[C@@H](OC(=O)CC(=O)O[C@H]3[C@@H]4C(=C)C(=O)O[C@@H]4C[C@@H](C)[C@@H]4C=CC(=O)[C@]43C)[C@H]12	1	-1	4	39*	-2	14
COC(=O)C1=C(c2ccc(-c3ccccc3)c(F)c2)C[C@@H]2CC[C@H]1N2C(=O)NCCc1ccccc1	2	-1	-6	26	-16	-3
O=C(O)C1C2CCC(O2)C1C(=O)Nc1cccc(Br)c1 (stereo unspecified)	-1	3	0	3	-7	10
O=C(c1ccc(Cl)cc1)C1CCCN(Cc2cccc3ncccc23)C1 (stereo unspecified)	5	-13	-37	20	-36	34*
COc1ccc(OC)c([C@@H](O)[C@H](C)NC(C)(C)C)c1	0	-1	-19	51*	-15	24
N#CC(CCN1CCOCC1)(c1ccccc1)c1ccccc1	1	-12	-15	14	-7	28*
CN1CCN(Cc2ccccc2Sc2ccccc2)CC1	7	-5	-20	95*	-38	99*
C[N+](C)(C)CC#CCOC(=O)Nc1cccc(Cl)c1	44*	89*	-20	6	-20	78*
COc1cccc2c1N=C1CCCC3CN(C(C)=O)CCC123 (stereo unspecified)	1	3	0	-4	8	3
COC(=O)C1=C(c2ccc(OC)c(OC)c2)C[C@@H]2CC[C@H]1N2C(=O)NC1Cc2ccccc2C1	-1	-6	8	-9	5	5
COc1cccc(CNC2CN3CCC2CC3)c1OC (stereo unspecified)	2	-6	-24	25	-11	60*
O=C(NCCN1CCC2(CC1)C(=O)NCN2c1cccc(F)c1)c1ccc2ccccc2c1	107*	52*	-25	101*	-18	99*
COc1ccc(C(=O)C2CCCN(Cc3cnc(C)s3)C2)cc1OC (stereo unspecified)	1	-10	-3	5	-11	-3
CCC[N+]12CCC(CC1)C(C(O)(c1ccccc1)c1ccccc1)C2 (stereo unspecified)	0	-18	-34	10	-54	28*
OC(c1ccccc1)(c1ccccc1)C1CN2CCC1CC2 (stereo unspecified)	1	-12	-22	75*	-21	99*
CCCCCCC[n+]1ccc(-c2cc[n+](CCCCCCC)cc2)cc1	0	-7	-6	4	-7	-3
COC(=O)C1=C(c2ccc(S(C)(=O)=O)cc2)C[C@@H]2CC[C@H]1N2C	2	3	5	-9	1	-3
Nc1ccc(Cc2ccc(N)cc2)cc1	3	0	1	-8	3	9
Cc1ccc2[nH]c3c(c2c1)CN(C(=O)CN1C[C@H]2C[C@@H](C1)c1cccc(=O)n1C2)CC3	0	2	-2	-4	2	6
CCOC(=O)[C@]12Cc3cc(Cl)ccc3[C@H]1N(C1CCCCC1)C(=O)c1cc(OC)ccc12	1	51*	6	77*	-9	18

Source: PubChem
